# Experimental data reported in ChEMBL document CHEMBL1141897, “Pyrrolidinedione derivatives as antibacterial agents with a novel mode of action” (Bioorg Med Chem Lett, 2005).
# Columns and labels:
# Type in all cases: functional
# Escherichia coli [1] = assay: Minimum inhibitory concentration of the compound againstEscherichia coli HN818 strain was determined
# Procedure, shortened: (§1)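 Whole-cell MIC panel of the Gram-positive S. aureus 133 and S. pneumoniae G9A, plus two E. coli strains: Neumann (wild type) and HN818 (efflux pump deletion strain).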
# Streptococcus pneumoniae = assay: Minimum inhibitory concentration against Streptococcus pneumoniae G9A strain was determined
# Escherichia coli [2] = assay: Minimum inhibitory concentration of the compound againstEscherichia coli Neumann strainwas determined; procedure, shortened: as §1
# Staphylococcus aureus [3] = assay: Minimum inhibitory concentration of the compound against Staphylococcus aureus 133 strain was determined; procedure, shortened: as §1
# Staphylococcus aureus [4] = assay: Inhibitory concentration of the compound against Staphylococcus aureus was determined
# Escherichia coli [5] = assay: Inhibitory concentration of the compound against Escherichia coli was determined
SMILES,MIC (Escherichia coli [1]) [µg/mL],MIC (Streptococcus pneumoniae) [µg/mL],MIC (Escherichia coli [2]) [µg/mL],MIC (Staphylococcus aureus [3]) [µg/mL],IC50 (Staphylococcus aureus [4]) [nM],IC50 (Escherichia coli [5]) [nM]
C/C=C/C=C/C(=O)N[C@@H](CC(=O)N[C@H](C(=O)[C@@H]1C(=O)N(NC)C(=O)[C@H]1C)C(C)C)c1ccccc1,8,16,> 64,4,105,14
C/C=C/C=C/C(=O)N[C@@H](CC(=O)N[C@H](C(=O)[C@@H]1C(=O)N(C)C(=O)[C@H]1C)C(C)C)c1ccccc1,16,> 64,> 64,16,211,25
CC(C)[C@H](NC(=O)C[C@H](NC(=O)/C=C/c1ccccc1)c1ccccc1)C(=O)[C@@H]1C(=O)NC(=O)[C@H]1C,2,32,32,8,75,9
C/C=C/C=C/C(=O)N[C@@H](CC(=O)N[C@H](C(=O)C1C(=O)NC(=O)CC1C)C(C)C)c1ccccc1 (stereo not given in full),> 64,> 64,> 64,> 64,> 1000,> 300
C/C=C/C=C/C(=O)N[C@@H](CC(=O)N[C@H](C(=O)[C@@H]1C(=O)N(N(C)C)C(=O)[C@H]1C)C(C)C)c1ccccc1,4,16,> 64,4,238,33
C/C=C/C=C/C(=O)N[C@@H](CC(=O)N[C@H](C(=O)[C@@H]1C(=O)N(C)C(=O)[C@H]1CC)C(C)C)c1ccccc1,> 64,> 64,> 64,> 64,> 1000,> 200
CC(C)[C@H](NC(=O)C[C@H](NC(=O)/C=C/c1ccc(Cl)c(Cl)c1)c1ccccc1)C(=O)[C@@H]1C(=O)NC(=O)[C@H]1C,1,32,8,2,288,7
COc1cccc(/C=C/C(=O)N[C@@H](CC(=O)N[C@H](C(=O)[C@@H]2C(=O)NC(=O)[C@H]2C)C(C)C)c2ccccc2)c1,2,16,32,4,43,4
C/C=C/C=C/C(=O)N[C@@H](CC(=O)N[C@H](C(=O)[C@@H]1C(=O)N(CCOC)C(=O)[C@H]1C)C(C)C)c1ccccc1,> 64,64,> 64,64,1300,150
CC(C)[C@H](NC(=O)C[C@H](NC(=O)/C=C/c1c[nH]cn1)c1ccccc1)C(=O)[C@@H]1C(=O)NC(=O)[C@H]1C,64,> 64,> 64,> 64,151,6
C/C=C/C=C/C(=O)N[C@@H](CC(=O)N[C@H](C(=O)[C@@H]1C(=O)N(OCC)C(=O)[C@H]1C)C(C)C)c1ccccc1,64,32,> 64,8,123,100
CC(C)[C@H](NC(=O)C[C@H](NC(=O)/C=C/c1ccc(-c2ccccc2)cc1)c1ccccc1)C(=O)[C@@H]1C(=O)NC(=O)[C@H]1C,> 64,16,> 64,2,540,37
C/C=C/C=C/C(=O)N[C@@H](CC(=O)N[C@H](C(=O)[C@@H]1C(=O)N(C2CC2)C(=O)[C@H]1C)C(C)C)c1ccccc1,> 64,> 64,> 64,> 64,2560,60
C/C=C/C=C/C(=O)N[C@@H](CC(=O)N[C@H](C(=O)[C@@H]1C(=O)NC(=O)[C@H]1C)C(C)C)c1ccccc1,4,32,32,8,96,6
C/C=C/C=C/C(=O)N[C@@H](CC(=O)N[C@H](C(=O)C1CC(C)C(=O)NC1=O)C(C)C)c1ccccc1 (stereo not given in full),> 64,> 64,> 64,> 64,> 1000,295
C/C=C/C=C/C(=O)N[C@@H](CC(=O)N[C@H](C(=O)[C@H]1CC(=O)N(C)C1=O)C(C)C)c1ccccc1,> 64,> 64,> 64,> 64,> 1000,> 200
CC(C)[C@H](NC(=O)C[C@H](NC(=O)/C=C/C(=O)O)c1ccccc1)C(=O)[C@@H]1C(=O)NC(=O)[C@H]1C,> 64,> 64,> 64,> 64,317,2
C/C=C/C=C/C(=O)N[C@@H](CC(=O)N[C@H](C(=O)C1CCC(=O)NC1=O)C(C)C)c1ccccc1 (stereo not given in full),> 64,> 64,> 64,> 64,> 1000,> 300
C/C=C/C=C/C(=O)N[C@@H](CC(=O)N[C@H](C(=O)[C@@H]1C(=O)NC(=O)C1(C)C)C(C)C)c1ccccc1,> 64,> 64,> 64,> 64,900,54
C/C=C/C=C/C=C/C(=O)N[C@@H](CC(=O)N[C@H](C(=O)[C@@H]1C(=O)NC(=O)[C@H]1C)C(C)C)c1ccccc1,32,8,> 64,8,305,13
